Source: ChEMBL document CHEMBL1150866, “Chemical constituents from Lippia sidoides and cytotoxic activity” (J Nat Prod, 2001)
In brackets after ≈: the same amount, converted by molar mass.

Experiments:
Type in all cases: functional, cell-based
HL-60 = test: Cytotoxicity against human HL60 cells after 3 days by MTT assay; settings: HL-60, 72 h
How it was run: (§1)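 Suspension cells were kept in RPMI1640 with 10% FBS and seeded at 0.5×10^6 cells/100 μL without preincubation. Fresh medium holding 0.39–25 μg/mL drug was added, and cells were exposed for 3 days. MTT in serum-free medium was then given for 3 h at 37 °C, the formazan dissolved in DMSO, and absorbance read at 550 nm.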

SW1573 = test: Cytotoxicity against human SW1573 cells after 3 days by MTT assay; settings: SW1573, 72 h
How it was run: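 Adherent cells were grown in RPMI1640 with 10% FBS, plated at 0.2×10^5 cells/100 μL, and left 24 h to attach. Drug in fresh medium was applied at 0.39–25 μg/mL for 3 days. Viability was by MTT in serum-free medium for 3 h at 37 °C, with DMSO solubilization and absorbance at 550 nm.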

CCRF-CEM = test: Cytotoxicity against human CEM cells after 3 days by MTT assay; settings: 72 h; how it was run: as §1

Compound	IC50 (HL-60) [µg/mL]	IC50 (SW1573) [µg/mL]	IC50 (CCRF-CEM) [µg/mL]
COc1cc([C@H]2c3cc(O)c(OC)cc3C[C@@H](CO)[C@@H]2CO)ccc1O [ISOLARICIRESINOL]	> 10	> 10	> 10
CC(=O)Oc1c(-c2c3c(c4ccccc4c2OC(C)=O)OC(C)(C)C=C3)c2c(c3ccccc13)OC(C)(C)C=C2	> 10	> 10	> 10
COc1cc2c(c3ccccc13)OC(C)(C)C=C2 [LAPACHENOL]	> 10	> 10	> 10
O=c1cc(-c2ccc(O)c(O)c2)oc2cc(O)cc(O)c12 [LUTEOLIN]	> 10	> 10	> 10
CC1=C[C@H]2C3=C(C(=O)c4ccccc4C3=O)[C@]3(O)c4ccccc4C(=O)[C@@]2(/C=C/C(C)(C)O)[C@H]3C1 [LIPPSIDOQUINONE]	2.38 (≈ 5.1 µM)		2.58 (≈ 5.53 µM)
O=c1c(O)c(-c2ccc(O)c(O)c2)oc2cc(O)cc(O)c12 [QUERCETIN]	> 10	> 10	> 10
O=c1cc(-c2ccc(O)c(O)c2)oc2cc(O[C@@H]3O[C@H](CO)[C@@H](O)[C@H](O)[C@H]3O)cc(O)c12 [GALUTEOLIN]	> 10	> 10	> 10
Cc1ccc2c(c1)C(=O)c1ccccc1C2=O [TECTOQUINONE]	> 10	> 10	> 10
CC1(C)C=Cc2c(-c3c4c(c5ccccc5c3O)OC(C)(C)C=C4)c(O)c3ccccc3c2O1 [tectol]	1.79 (≈ 3.97 µM)		0.78 (≈ 1.73 µM)
CC(C)=CC1Oc2c(c3c(c4ccccc24)OC(C)(C)C=C3)C2=C1C(=O)c1ccccc1C2=O (stereo unspecified) [TECOMAQUINONE]	> 10	> 10	> 10
O=C1c2c(O)cc(O)cc2OC(c2ccc(O)c(O)c2)C1O (stereo unspecified) [TAXIFOLIN]	> 10	> 10	> 10
